Measured values pooled from the literature.
Each line is one published result; the experiments were not run side by side.
Organism: Acinetobacter baumannii
Effect on: microbial growth

Structure (SMILES) | test | test system | conditions | MIC
[H]/N=C(\N/C(=N/[H])NCCCCCCNC(=N)NC(=N)Nc1ccc(Cl)cc1)Nc1ccc(Cl)cc1 |  | ATCC17978 |  | 8 µM
CNC(C)C1CCC(N)C(OC2C(N)CC(N)C(OC3OCC(C)(O)C(NC)C3O)C2O)O1 (stereo not shown) | broth dilution | ATCCBAA1605 |  | > 64 µg/mL
N[C@@H](Cc1c[nH]c2ccc(Cl)cc12)C(=O)O |  | ATCC17978 | 18 h | > 200 µM
C[C@@H](O)[C@H]1C(=O)N2C(C(=O)O)=C(S[C@@H]3CN[C@H](C(=O)N(C)C)C3)[C@H](C)[C@H]12 | broth dilution | ATCC19606 |  | 0.5 µg/mL
CCCCCCC#Cc1cncc(-c2nnc(SCc3cc([N+](=O)[O-])cc([N+](=O)[O-])c3)n2C2CCNCC2)c1 | broth dilution | ATCC17978 |  | 64 µg/mL
CC1(C)S[C@@H]2[C@H](NC(=O)[C@H](N)c3ccccc3)C(=O)N2[C@H]1C(=O)O | broth dilution | ATCCBAA1605 |  | > 64 µg/mL
CCCCCCC#Cc1cncc(-c2nnc(SCc3cc([N+](=O)[O-])cc([N+](=O)[O-])c3)n2CCOC2OC(CN)C(O)C2O)c1 (stereo not shown) | broth dilution | ATCC17978 |  | 64 µg/mL
CCCCCCCCN=c1ccn(CCCCCCCCCCn2ccc(=NCCCCCCCC)cc2)cc1 |  | ATCC17978 |  | 1 µM
Nc1nc(-c2ccc3nc(-c4cc(C(F)(F)F)cc(C(F)(F)F)c4)[nH]c3c2)c[nH]1 | broth dilution | AB5075 |  | 50 µM
CCCCCCC#Cc1cncc(-c2nnc(SCc3ccc([N+](=O)[O-])o3)n2CCCN)c1 | broth dilution | ATCC17978 |  | 32 µg/mL
